Measurements from different studies.
Compare with care: the assays were run in different laboratories.
Effect on: cell growth or viability

COC(=O)c1c(C)ncn1CC(c1c[nH]c2ccccc12)c1c[nH]c2ccccc12  CC50 (HaCaT; MTS; 24 h): > 20 µM
O=C(N[C@@H](Cc1ccccc1)C(=O)c1ncc(-c2ccccc2)o1)[C@H](Cc1ccccc1)NC(=O)N1CCOCC1  CC50 (MRC-5 SV2): > 64 µM
CCCCCCCCCCCCCCCCOP(=O)([O-])OCC[N+](C)(C)C  CC50 (HaCaT; MTS; 24 h): > 20 µM
N=C(N)c1ccc(/N=N/Nc2ccc(C(=N)N)cc2)cc1  CC50 (MRC-5 SV2; resazurin; 72 h): > 64 µM
O=C(N[C@@H](Cc1ccccc1)C(=O)c1cn(COCc2ccccc2)nn1)[C@H](Cc1ccccc1)NC(=O)N1CCOCC1  CC50 (MRC-5 SV2): > 64 µM
CCOC(=O)c1cn(CC(c2cn(C)c3ccc(C)cc23)c2cn(C)c3ccc(C)cc23)c(C)c1C(=O)OC  CC50 (HaCaT; MTS; 24 h): > 20 µM
Cc1cn([C@H]2C[C@H](N=[N+]=[N-])[C@@H](CO)O2)c(=O)[nH]c1=O  CC50 (CEM-GFP; MTT; 48 h): > 200 µg/mL
Cc1ccc(C(=O)Nc2ccc(S(=O)(=O)O)c3cc(S(=O)(=O)O)cc(S(=O)(=O)O)c23)cc1NC(=O)c1cccc(NC(=O)Nc2cccc(C(=O)Nc3cc(C(=O)Nc4ccc(S(=O)(=O)O)c5cc(S(=O)(=O)O)cc(S(=O)(=O)O)c45)ccc3C)c2)c1  CC50 (MRC-5 SV2; resazurin; 72 h): > 64 µM
Cc1ncnc2c1c(SC(F)(F)F)cn2[C@@H]1O[C@H](CO)[C@@H](O)[C@H]1O  CC50 (MRC-5 SV2; resazurin; 72 h): 36.8 µM
O=C(N[C@@H](Cc1ccccc1)C(=O)c1ncc(-c2ccccc2)s1)[C@H](Cc1ccccc1)NC(=O)N1CCOCC1  CC50 (MRC-5 SV2): > 64 µM
C[C@@H]1O[C@@H](OC[C@H]2O[C@@H](Oc3c(-c4ccc(O)c(O)c4)oc4cc(O)cc(O)c4c3=O)[C@H](O)[C@@H](O)[C@@H]2O)[C@H](O)[C@H](O)[C@H]1O  CC50 (CEM-GFP; MTT; 48 h): > 250 µg/mL
